The full list was thinned out, with hits kept by preference.
PostGolgi yeast: growth inhibition of a yeast mutant, post-Golgi transport screen; post-Golgi transport phenotypic cell assay; inhibition, % at 10 µM; actives 0.9% (n = 98,000); AID 739;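 further: yeast cells grown in 1536-well plates; yeast grown about 18 h at 30C before absorbance read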
Yeast lifespan up: extends the lifespan of yeast | S. cerevisiae growth with nicotinamide, OD615; deaD strain in restrictive glucose medium | inhibition of the nicotinamide effect, % at 10 µM | actives 0.68% (n = 130,000) | AID 775;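 active means inhibition above a set limit, placed 3 SD over the median of all compounds, cut at about 26% in these data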;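 further: 0% = nicotinamide-treated wells and 100% = cells grown without nicotinamide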
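Measured by: optical density (absorbance) at 615 nm; System: modified budding yeast, DeaD strain; Medium: restrictive CSMM-D dextrose medium; Timing: 4 h preincubation then 48 h treatment at 30 °C.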
BB579 growth dn: chemicals that inhibit yeast BB579 growth in restrictive medium (lifespan-shortening candidates) | S. cerevisiae BB579 growth, OD615, 48 h | inhibition, % at 10 µM | actives 0.51% (n = 140,000);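 active means inhibition above a set limit, 3 SD over the mean compound inhibition, cut at about 44% in these data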
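Test system: Saccharomyces cerevisiae DeaD strain BB579, replicative lifespan model yeast | Buffer or medium: Restrictive CSMM-D medium | Doses: One dose, 10 µM compound with 0.25% DMSO | Incubation: 48 h exposure, 30 °C | Detection: Culture absorbance at 615 nm | Control set: Amphotericin B at 10 µg/mL as positive control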
PostGolgi ctrl: growth of the yeast control strain, post-Golgi counter-screen | actives 5% (n = 98,000) | efflux-deficient yeast background strain, growth absorbance A615, 16 h | inhibition, % at 10 µM
* marks the source's active call; other numbers are inactive results; / = no result shown. Unless noted, no stated cut-off is given here; in the data, active means inhibition above about 30%; inactive means the rest.

SMILES | PostGolgi yeast | Yeast lifespan up | BB579 growth dn | PostGolgi ctrl
CC(C)(C)NC(=O)c1ccc2c(c1)C1C3CCC(C3)C1C(c1ccccc1)N2 (centres undefined) | / | 9 | -13 | /
O=C(c1cc2c(s1)-c1ccccc1OC2)N1CCN(c2ccccc2)CC1 | -10 | -13 | -29 | 55*
CC(C)CCn1c(O)c(N=Nc2ccccn2)c2ccccc21 | / | -2 | -17 | /
O=C(CCNS(=O)(=O)c1cccc2nonc12)NC1CCCc2ccccc21 (centres undefined) | -8 | -12 | -54 | 32*
Cn1nnnc1SCC(=O)Nc1ccccc1Cl | -2 | -7 | -11 | 4
Cc1ccc(S(=O)(=O)NC(C)(C)CSc2nnc(Nc3ccccc3)s2)cc1 | 3 | -11 | -9 | 34*
CCn1cc([N+](=O)[O-])c(C(=O)Nc2ccc3c(c2)OCCO3)n1 | -10 | -10 | -27 | 33*
O=C(C[n+]1cccc2ccccc21)c1ccccc1 | / | 4 | -20 | /
CC1CCN(S(=O)(=O)c2ccc3ccccc3c2)CC1 | 5 | 3 | -16 | 34*
Nc1c(-c2ccccc2)cnn1C1CCS(=O)(=O)C1 (centres undefined) | 4 | -4 | -5 | -3
CCC(C)[C@H](NC(=O)NCc1ccccc1)C(=O)O (some centres undefined) | -2 | -3 | -34 | 45*
COC(=O)c1ccc(NC(=O)CN2CCN(c3cccc(Cl)c3)CC2)cc1 | 3 | -3 | -32 | 27
O=S(=O)(NCCOCC(F)(F)F)c1ccc2oc3ccccc3c2c1 | 1 | -15 | -26 | 10
O=C(Nc1ccc(Cl)cn1)C1CCCN1S(=O)(=O)c1cccc2ccccc12 (centres undefined) | -3 | 4 | -28 | 50*
O=C(c1ccco1)N1CCN(CCCCOc2ccc(F)cc2)CC1 | / | 5 | -41 | /
COc1ccc2c(c1)C(=NO)c1cc(OC)ccc1-2 | -7 | -14 | -25 | 46*
S=c1nc(-c2ccccc2Cl)n(Cc2cccnc2)c2c1CCCC2 | / | 1 | -38 | /
O=C(c1ccccc1)c1nc2ccccc2n(CCCn2c(=O)c(C(=O)c3ccccc3)nc3ccccc32)c1=O | 2 | -12 | -42 | -10
COC(=O)c1ccc(Cc2ccc(C(=O)OC)o2)o1 | 8 | -12 | -2 | 36*
C/C(N)=C(/C#N)C(=O)CSc1nc2cc(Cl)ccc2s1 | -12 | -16 | -16 | 44*
Cn1c2ccccc2c2ncn(CCCN3CCOCC3)c(=O)c21 | 8 | -14 | -7 | 0
CCn1nccc1C(=O)Nc1ccc(Cl)cc1Cl | 9 | -24 | -47 | 32*
CCOc1ccccc1C(=O)Nc1cccc(-c2nnc(-c3ccccc3)o2)c1 | 10 | -6 | -33 | 31*
CC(CCc1ccco1)NC(=O)c1cc2c(-c3ccccc3F)nn(C)c2s1 (centres undefined) | -5 | -12 | -18 | 10
CN(c1ccc(O)cc1)c1nc(-c2ccccc2)cs1 | / | -12 | 82* | /
SMILES | PostGolgi yeast | Yeast lifespan up | BB579 growth dn | PostGolgi ctrl
CC(C)OCCCNC(=O)c1cccs1 | 0 | -17 | -25 | 32*
Cc1ccc(C)n1-c1ccc(-c2nnc3n2CCCCC3)s1 | 1 | -9 | -12 | -3
O=C(CN1CCCCC1)Nc1ccc(NC(=O)c2ccccc2Cl)cc1Cl | / | 1 | -37 | /
O=C(c1ccc(F)cc1)N1CCCCC(Sc2nnnn2-c2ccccc2)C1=O (centres undefined) | 5 | 10 | -81 | 45*
O=S(=O)(c1ccc(Oc2ccc(Cl)cc2)c(S(=O)(=O)N2CCCCC2)c1)N1CCCCC1 | -6 | -16 | -10 | 7
CCOc1ccc2nc(NC(=O)C(NS(=O)(=O)c3cccs3)C(C)C)sc2c1 (centres undefined) | -7 | -14 | -44 | 6
O=c1cc2c(nn1Cc1ccc(Cl)cc1)-c1ccccc1CC2 | -3 | 13 | -35 | 48*
COC(=O)CSc1nnnn1-c1cccc2ccccc12 | 1 | -26 | -13 | -2
NS(=O)(=O)c1cccc(NC(=O)CN2CCN(Cc3ccc4c(c3)OCO4)CC2)c1 | / | 3 | -33 | /
COc1ccc(C(=O)C(OC(=O)c2ccc(C)c(NC(C)=O)c2)c2ccccc2)cc1 (centres undefined) | -3 | -1 | -39 | 11
O=c1cc(-c2c(F)c(F)c(F)c(F)c2F)oc2c(F)c(F)c(F)c(F)c12 | 54* | 106* | -32 | 64*
Cc1cc2c(cc1C)C(c1cccc([N+](=O)[O-])c1)CC(=O)N2 (centres undefined) | / | 8 | -34 | /
CCN(CC)C(=O)c1cc(C(C)(C)C)c(O)c(C(C)(C)C)c1 | / | 1 | -2 | /
Clc1ccc(OCc2nc(-c3ccncc3)no2)c(Br)c1 | 46* | -10 | -8 | 79*
COc1ccc(OC)c(NS(=O)(=O)c2ccc(Cl)nc2)c1 | / | 2 | 8 | /
N#C/C(=C\c1cccs1)Sc1nc2ccccc2s1 | -6 | -7 | -53 | 35*
O=C(C=C1SCCS1)/C=C/c1ccco1 | -5 | -11 | -27 | 32*
Cc1cc[n+](CC(=O)c2cc3ccccc3oc2=O)cc1 | / | 29* | -2 | /
O/N=C/c1ccccc1OCc1ccc(Cl)cc1 | 7 | -7 | -8 | 77*
Cc1cc(/C=C2\SC(=S)NC2=O)c(C)n1C | 4 | -22 | -33 | 52*
Cc1nc(-c2cccc(S(=O)(=O)N3CCC(C)CC3)c2)cs1 | -7 | 12 | -24 | 38*
C=CS(=O)(=O)c1ccc(Oc2ccc(S(=O)(=O)C=C)cc2)cc1 | / | 61* | -46 | /
CCCCc1ccc(NS(=O)(=O)c2cccs2)cc1 | -4 | -22 | 58* | 37*
COc1ccccc1C(=O)Oc1cc(N)n(S(=O)(=O)c2ccc(C)cc2)n1 | 5 | 45* | -6 | 7
O=C(Nc1nc2ccccc2s1)c1ccc(OCC2CCCO2)cc1 (centres undefined) | / | -7 | 0 | /
SMILES | PostGolgi yeast | Yeast lifespan up | BB579 growth dn | PostGolgi ctrl
CCOC(=O)c1c(NC(=O)CSc2nc3cccnc3n2C)sc(C(C)=O)c1C | -2 | -18 | -17 | 37*
O=C(Nc1cccc(-c2cn3cccnc3n2)c1)c1ccc(Br)o1 | -16 | -20 | -23 | 33*
COc1cc(/C=N/NC(=O)c2csc3c2CCCC3)cc(OC)c1O | / | 2 | -5 | /
CCOC(=O)C1=NN(c2ccccc2)C(=O)/C1=C\c1ccc(N(C)C)cc1 | -4 | 3 | -40 | 13
CCc1cc2c(=O)c(-c3nc4ccccc4[nH]3)coc2cc1OC(=O)N1CCOCC1 | 31* | 18 | -23 | 3
Cn1c(C(=O)N2CCc3ccccc3C2)cc2oc3ccccc3c21 | -2 | -8 | -33 | 56*
CCOCCn1c(SCc2cccc(C)c2)nc2c1c(=O)[nH]c(=O)n2C | 6 | -8 | 12 | 41*
CC(C)(C)NC(=O)c1cc(C(C)(C)C)c(O)c(C(C)(C)C)c1 | / | -2 | -6 | /
CC1(C)CC2CC(C)(CN2C(=O)COc2cccc3ccccc23)C1 (centres undefined) | -7 | 1 | -33 | 46*
COc1ccc(C(=O)N/N=C/c2ccc(OC(=O)c3ccccc3)cc2)cc1 | / | -3 | -39 | /
CC(C)(C)c1csc(NC(=O)c2ccc(Cl)s2)n1 | -2 | -12 | -28 | 24
Cc1ccc(/C=N/NC(=O)c2csc3c2CCCC3)cc1 | -8 | -6 | -29 | 32*
O=C(c1ccc(Cl)cc1)N1CCC(O)(CSc2ccc(Cl)cc2Cl)CC1 | 15 | -2 | -20 | 94*
CCOC(=O)C1=C(Nc2ccccc2)CC(C)(O)C(C(=O)OCC)C1c1ccc(Cl)cc1 (centres undefined) | / | 5 | -7 | /
CCC(C)NC(=O)C1CCN(S(=O)(=O)CC)CC1 (centres undefined) | 4 | -4 | -14 | 6
